Columns and labels:
[1] = molecular target: Aldo-keto reductase family 1 member B1 (Bos taurus) (UniProt P16116); assay: In vitro inhibitory activity against Aldose reductase 2 obtained from calf lenses at a concentration of 94 uM
How it was run: (§1)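 Calf lens ALR2 purified by DE52, Orange Matrex affinity and Sephadex G75 chromatography. Inhibitor in DMSO (1% final) added to a 37 °C reaction with 4.7 mM D,L-glyceraldehyde and 0.11 mM NADPH in 0.25 M sodium phosphate pH 6.8 containing 0.38 M ammonium sulfate. Activity followed as absorbance change at 340 nm, corrected with a blank lacking substrate.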

[2] = molecular target: T1, Aldo-keto reductase family 1 member B1 (Bos taurus, UniProt P16116); assay: In vitro inhibitory activity against Aldose reductase 2 obtained from calf lenses
[3] = molecular target: T1, Aldo-keto reductase family 1 member B1; assay: In vitro inhibitory activity against aldose reductase (ALR2) obtained from calf lenses
How it was run: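 ALR2 purified from calf lens: homogenate in pH 7 phosphate buffer with 5 mM DTT, then DE52 ion exchange, Orange Matrex affinity and Sephadex G75. Assay at 37 °C, 4.7 mM D,L-glyceraldehyde, 0.11 mM NADPH, 0.25 M sodium phosphate pH 6.8 with 0.38 M ammonium sulfate, 1% DMSO. NADPH oxidation read at 340 nm against a substrate-free blank.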

[4] = molecular target: Aldo-keto reductase family 1 member B1 (Bos taurus) (UniProt P16116); assay: In vitro inhibitory activity against Aldose reductase 2 obtained from calf lenses at a concentration of 142 uM; how it was run: as §1
[5] = molecular target: Aldo-keto reductase family 1 member B1 (Bos taurus) (UniProt P16116); assay: In vitro inhibitory activity against Aldose reductase 2 obtained from calf lenses at a concentration of 190 uM; how it was run: as §1
[6] = molecular target: Aldo-keto reductase family 1 member B1 (Bos taurus) (UniProt P16116); assay: In vitro inhibitory activity against Aldose reductase 2 obtained from calf lenses at a concentration of 16 uM; how it was run: as §1
[7] = molecular target: Aldo-keto reductase family 1 member B1 (Bos taurus) (UniProt P16116); assay: In vitro inhibitory activity against Aldose reductase 2 obtained from calf lenses at a concentration of 82 uM; how it was run: as §1

SMILES | IC50 [2] [µM] | also measured
CC(=O)c1c(-c2ccccc2)nn(CC(=O)O)c(=O)c1Nc1ccc(Cl)cc1 |  | inhibition [1]: 27%
O=C(O)Cn1nc(-c2ccccc2)cc(NCc2ccccc2)c1=O | 48.8 | 
CC(=O)c1c(-c2ccccc2)nn(CC(=O)O)c(=O)c1NCc1ccc(Cl)cc1 | 36.5 | 
Cc1c(-c2nc3cc(C(F)(F)F)ccc3s2)nc2c(O)n(CC(=O)O)nc(-c3ccccc3)c1-2 | 97.9 | 
Cc1onc2c(=O)n(C/C=C/C(=O)O)nc(-c3ccccc3)c12 |  | IC50 [3]: 107 µM
CC(=O)c1c(-c2ccccc2)nn(CCCC(=O)O)c(=O)c1N | 37 | 
CC(=O)c1c(-c2ccccc2)nn(CC(=O)O)c(=O)c1N |  | IC50 [3]: 154 µM
O=C(O)Cn1nc(-c2ccccc2)cc(NCCc2ccccn2)c1=O | 157 | 
CCCC(C(=O)O)n1nc(-c2ccccc2)c2c(C)onc2c1=O (configuration not stated) | 114 | 
CC(=O)c1c(-c2ccccc2)nn(CCC(=O)O)c(=O)c1N |  | inhibition [4]: 27%
Cc1onc2c(=O)n(CC(=O)O)nc(-c3ccccc3[N+](=O)[O-])c12 | 6.06 | 
CC(=O)c1c(-c2ccccc2)nn(CC(=O)O)c(=O)c1NCc1ccccc1 | 27.6 | 
Cc1onc2c(=O)n(CCC(=O)O)nc(-c3ccccc3)c12 | 65.2 | 
CCC(C(=O)O)n1nc(-c2ccccc2)c2c(C)onc2c1=O (configuration not stated) | 75 | 
C[c-]1[o+]nc2c(=O)n(CC(=O)O)nc(-c3cccc([N+](=O)[O-])c3)c21 | 4.46 | 
Cc1onc2c(=O)n(CC(=O)O)nc(-c3ccccc3)c12 | 12.7 | 
Cc1nn(CCC(=O)O)c(=O)c2noc(C)c12 |  | inhibition [5]: 28%
CC(=O)c1c(C)nn(CC(=O)O)c(=O)c1N |  | IC50 [3]: 210 µM
O=C(O)Cn1nc(-c2ccccc2)cc(NCCc2ccccc2)c1=O | 68.5 | 
CC(=O)c1c(-c2ccccc2)nn(CC(=O)O)c(=O)c1Nc1ccccc1 |  | inhibition [6]: 12%
Cc1onc2c(=O)n(CCC(=O)O)nc(-c3ccc(Cl)cc3)c12 | 34.8 | 
Nc1cc(-c2ccccc2)nn(CC(=O)O)c1=O |  | inhibition [7]: 36%
Cc1onc2c(=O)n(CCCC(=O)O)nc(-c3ccc(Cl)cc3)c12 | 10.4 | 

Now from value to compound, other results behind:

IC50 [2] [µM] | SMILES | also measured
76.8 | Cc1onc2c(=O)n(C(C)C(=O)O)nc(-c3ccccc3)c12 (configuration not stated) | 
42 | Cc1nn(CC(=O)O)c(=O)c2noc(C)c12 | 
93.9 | CC(=O)c1c(-c2ccccc2)nn(CC(=O)O)c(=O)c1NCCc1ccccc1 | 
65.1 | Cc1nn(CCCC(=O)O)c(=O)c2noc(C)c12 | 
3.72 | Cc1onc2c(=O)n(CC(=O)O)nc(-c3ccc(Cl)cc3)c12 | 
20.2 | Cc1onc2c(=O)n(CCCC(=O)O)nc(-c3ccccc3)c12 | 
28.4 | Cc1onc2c(=O)n(CCCCC(=O)O)nc(-c3ccccc3)c12 | 
4.76 | Cc1onc2c(=O)n(CC(=O)O)nc(-c3ccc([N+](=O)[O-])cc3)c12 | 
133 | CC(=O)c1c(-c2ccccc2)nn(CC(=O)O)c(=O)c1Nc1ccc(Br)cc1 | 
